Screens: PubChem, several laboratories
APJ antagonist: blocks the human apelin receptor APJ; inhibition, % at 20 µM; P35414; hit rate 0.32% among 330,000; AID 2521; CHO-K1 APJ beta-arrestin complementation, luminescence;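 active = inhibition above about 40% at 20 µM, limit read from the data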;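 note: cells challenged with 10 nM apelin-13 agonist together with compound; plate controls were apelin-13 plus DMSO wells for no effect and DMSO wells lacking apelin-13 for full effect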
CCR6 antag: CCR6 (human) receptor antagonism. P51684. CHO-K1 CCR6 PathHunter beta-arrestin, luminescence, CCL20-stimulated. inhibition, % at 20 µM. hit rate 0.49% among 340,000. AID 493098;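 active = compounds whose inhibition of the agonist-driven luminescence signal at 20 µM reaches about 50%, limit read from the data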;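 note: cells stimulated with CCL20 at 14 nM final; plate controls were DMSO with CCL20 for no effect and DMSO without agonist for full effect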
EBI2 block: antagonists of human EBI2 receptor. P32249. EBI2 beta-arrestin recruitment, luminescence, 7a,25-OHC stimulated. inhibition, % at 5 µM. hit rate 0.81% among 360,000. AID 651636; in the data active = inhibition above about 38%;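 note: enzyme fragment complementation signal reports receptor beta-arrestin coupling in cells; 0% = agonist plus DMSO wells and 100% = wells without agonist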
Target sequence (P32249 whole entry, looked up, the tested form may be a part): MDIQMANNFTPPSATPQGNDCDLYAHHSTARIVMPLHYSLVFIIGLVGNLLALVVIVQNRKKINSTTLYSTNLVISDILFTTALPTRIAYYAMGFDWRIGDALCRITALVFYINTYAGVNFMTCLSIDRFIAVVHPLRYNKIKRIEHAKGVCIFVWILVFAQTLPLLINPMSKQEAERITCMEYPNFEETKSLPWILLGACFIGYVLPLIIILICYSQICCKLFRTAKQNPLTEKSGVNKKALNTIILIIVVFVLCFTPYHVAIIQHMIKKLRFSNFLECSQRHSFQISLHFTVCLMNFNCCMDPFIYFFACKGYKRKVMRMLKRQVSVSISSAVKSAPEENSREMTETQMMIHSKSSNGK
m5-HT2A agonist: agonists of mouse serotonin 5-HT2A receptor (HTR2A). CHO-K1 mHTR2A beta-arrestin complementation, luminescence; percent of 30 µM serotonin response. P35363. hit rate 0.66% among 360,000. activation, % at 7.6 µM;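 active = activation above a run cutoff, the mean activation of all tested compounds plus 3 SD, cut at about 14% in these data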;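 note: 0% = plate median of compound wells and 100% = 30 µM serotonin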
CXCR6 inh: inhibitors of human CXCR6 receptor | inhibition, % at 20 µM | O00574 | hit rate 0.36% among 360,000 | CHO-K1 PathHunter CXCR6 beta-arrestin, luminescence; in the data active = inhibition above about 34%, passing the limit was not always enough;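 note: antagonist mode with CXCL16 agonist at 10 nM final; 0% = 10 nM CXCL16 with DMSO and 100% = unstimulated wells without agonist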
APJ ag: agonists of human APJ apelin receptor | P35414 | hit rate 0.11% among 330,000 | activation, % at 20 µM | AID 2520 | CHO-K1 APJ PathHunter beta-arrestin, luminescence; 0% DMSO wells, 100% apelin;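 active = activation more than six SD over the plate average, tested at 20 µM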;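 note: 0% = DMSO alone and 100% = apelin-13 at 10 nM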
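Assay system: CHO-K1 cells stably expressing ProLink-tagged human APJ and arrestin–beta-gal acceptor. Compound dosing: 20 µM single point, 1% DMSO. Times: 16-18 h seeding, 90 min dark compound exposure, 60 min detection. Detection: beta-gal luminescence. Evaluation: APJ–arrestin association signal. Controls: negative DMSO alone, positive Apelin-13 at 10 nM.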
EBI2 antag conf: EBI2 (human) antagonism, single concentration confirmation. hit rate 29% among 2,400. EBI2 beta-arrestin luminescence, 7a,25-OHC antagonism. inhibition, % at 5 µM. shares compounds with EBI2 block;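 active = inhibition of at least 50%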
EBI2 ag: counter-screen for EBI2 antagonists: EBI2 agonist activity; activation, % at 5 µM; 2,400 tested, under 10 active; EBI2-expressing cells, agonist mode, luminescence, 60 min; 0% vehicle, 100% 7α,25-dihydroxycholesterol control; shares compounds with EBI2 block;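 active = activation of at least 50%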
bGal counter: beta-galactosidase inhibition counter-screen; shares compounds with EBI2 block; purified beta-galactosidase, luminescent Galacton Star, 15 min; inhibition, % at 5 µM; hit rate 1% among 2,400; AID 652176;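 active = replicate-average signal at least 3 plate SD below neutral wells, shown as high inhibition, flagging enzyme-inhibiting false positives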;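 note: 0% = DMSO wells with enzyme and 100% = wells lacking enzyme; higher means stronger loss of beta-gal luminescence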
Numbers without * were called inactive; . = not tested or not shown. Most compounds without a hit are left out; they make up all but 2.1% or so of the library.

SMILES	APJ antagonist	CCR6 antag	EBI2 block	m5-HT2A agonist	CXCR6 inh	APJ ag	EBI2 antag conf	EBI2 ag	bGal counter
Cc1cc(C(=O)N2CCN(C/C=C/c3ccccc3)CC2)cs1	-13	3	46*	-9	4	-5	31	3	1
O=S(=O)(c1ccc(Cl)cc1)N1CCN(Cc2ccc(O)c3ncccc23)CC1	0	-13	27	-2	-2	1	.	.	.
Cc1nc(SCc2nc3ccccc3[nH]2)c2oc3cc([N+](=O)[O-])ccc3c2n1	-32	11	48*	-1	-7	3	59*	0	2
CCCNC(=O)NS(=O)(=O)c1ccc(Cl)cc1	-8	15	-3	-1	-2	-4	.	.	.
O=C(NNC1=C(C(=O)C(F)(F)F)CCC1)c1ccccc1O	-1	-6	8	-1	7	-5	.	.	.
Cc1ccc(C)c(S(=O)(=O)N2CCN(C(=O)CCCc3c[nH]c4ccccc34)CC2)c1	-37	16	60*	1	1	1	34	1	6
CC(C)(C)c1cccc(Cn2nnc3ccccc32)c1O	10	13	-20	4	-3	14	.	.	.
CCOC(=O)C1=C(CC)Nc2ccccc2N/C1=N\S(=O)(=O)c1ccccc1F	8	7	-17	-2	6	-1	.	.	.
CC(=O)Nc1cc(-c2ccccc2Cl)cn2c(-c3ccc(S(C)(=O)=O)cc3)cnc12	.	.	55*	1	12	.	25	2	3
Cc1ccccc1OCCC(=O)N1CCN(S(=O)(=O)c2ccc(Br)cc2)CC1	-4	10	44*	-3	6	-1	32	-1	-15
O=C(COc1ccccc1)N1CCN(C(=O)c2ccc([N+](=O)[O-])cc2)CC1	-13	1	53*	7	1	-3	38	2	-6
COC(=O)c1c(NC(NC(=O)CC(C)C)C(Cl)(Cl)Cl)sc2c1CCC2 (centres undefined)	17	2	64*	-2	-2	1	12	0	6
COC(=O)C1=C(C)NC(=O)NC1C1CC=CCC1 (centres undefined)	3	4	-10	1	-6	-5	.	.	.
C=C(C)COc1ccc2c(C)c(CCC(=O)N3C[C@H]4C[C@@H](C3)c3cccc(=O)n3C4)c(=O)oc2c1	-19	0	-2	10	2	9	.	.	.
CC1(C(=O)Nc2cccc3ncccc23)CCN1C(=O)CCc1ccccc1 (centres undefined)	.	.	10	-1	-4	.	.	.	.
COc1cc(-c2nc3ccc(C)cn3c2NCc2ccccc2)ccc1-c1cccc(Cl)c1	20	14	80*	-4	8	-3	66*	1	-5
Cc1cccc(N2CCN(c3cccc(C)c3)C2c2cccnc2)c1	-12	12	14	-4	-10	-1	.	.	.
COc1ccc2c(c1OC)C(=O)OC2	-67	6	-17	-3	2	-3	.	.	.
Cc1ccc(C)c(S(=O)(=O)N2CCN(C(=O)CCc3nc4ccccc4c(=O)[nH]3)CC2)c1	-5	10	3	-4	-3	-3	.	.	.
O=C(c1ccco1)N1CCN(c2nc(C(F)(F)F)nc3c2nnn3Cc2ccccc2)CC1	20	12	48*	-4	12	1	30	2	7
Cc1nc(SC(C)C(=O)c2c(N)n(C)c(=O)n(C)c2=O)c2c(C)c(C)sc2n1 (centres undefined)	6	0	47*	-8	5	-2	51*	-1	7
COc1ccc(-n2c(Cc3cccn3C)nnc2SCC(=O)Nc2ccccc2C)cc1	12	16	55*	5	10	-3	23	-1	-6
Cc1ccc(OCCN2CCN(C)CC2)c([N+](=O)[O-])c1	-5	10	3	0	0	-2	.	.	.
COCCNc1nc(-c2ccc(OC)cc2C)c2sc(-c3ccccc3)cc2n1	.	.	42*	-3	6	.	19	-1	-13
CCCOc1ccc(C(=O)Nn2c(C)nc3ccccc3c2=O)cc1	14	4	-1	1	-8	-4	.	.	.
SMILES	APJ antagonist	CCR6 antag	EBI2 block	m5-HT2A agonist	CXCR6 inh	APJ ag	EBI2 antag conf	EBI2 ag	bGal counter
CCc1nc2ccc(C(=O)NCCOc3ccc(OC)cc3)cn2c1N(C)Cc1cccs1	.	.	57*	-5	11	.	40	0	-13
Cc1cccc(C(=O)NCCc2n[nH]c(=S)n2C)c1	3	-1	-1	6	-2	5	.	.	.
O=C(N/N=C/c1ccc(-c2cccc([N+](=O)[O-])c2)o1)c1cccs1	-1	3	0	-1	-5	-3	.	.	.
O=C(/C=C/c1ccc(Cl)cc1Cl)c1nc2ccccc2[nH]1	14	18	44*	2	3	-1	16	1	1
CCOC(=O)C1CCN(CC(=O)Nc2cc(C)nn2-c2nc3ccccc3s2)CC1	8	4	55*	2	12	-3	22	1	-9
Cc1ccc(C(=O)Nc2ccccc2C(=O)NCc2ccco2)cc1S(=O)(=O)N1CCCCC1	-1	26	44*	-4	12	-4	28	0	8
CC(=O)c1c(N2CCCC2)[nH]c(-c2ccccc2)nc1=S	19	25	6	0	17	-5	.	.	.
COc1ccc(/C=C/C(=O)Nc2ccc(-n3nncc3-c3ccccc3)cc2)cc1OC	3	29	61*	-2	-5	4	21	-1	-9
CCC(Oc1ccccc1F)C(=O)NCCN1CCOCC1 (centres undefined)	-1	14	-5	-1	0	-2	.	.	.
CN1C(=O)C(O)(CC(=O)c2ccccn2)c2cc(Br)ccc21 (centres undefined)	24	38	36*	-4	9	-2	29	-2	-8
O=C1CC(c2ccccc2)CC2=C1C=Nc1ccccc1N2 (centres undefined)	15	-8	53*	4	8	2	21	1	1
O=C(Nc1ccc2c(c1)OCO2)N1CCN(c2ccccc2Cl)CC1	13	6	50*	-3	4	-6	37	-1	3
Cc1ccc(NC(=S)Nc2ccc(C(C)C)cc2)cc1S(=O)(=O)N1CCCCCC1	-1	27	50*	4	1	3	51*	1	5
